What was measured:
Format in all cases: functional
[1] = system: Candida albicans; assay: Antimicrobial activity against Candida albicans by broth microdilution method
How it was run: (§1)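 Clinical isolates from human patients, tested by broth microdilution using the AFST-EUCAST reference procedure for fermentative yeasts. The MIC was read per that reference method.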

[2] = system: Candida parapsilosis; assay: Antimicrobial activity against Candida parapsilosis by broth microdilution method; conditions: Lodderomyces parapsilosis; how it was run: as §1
[3] = system: Candida tropicalis; assay: Antimicrobial activity against Candida tropicalis by broth microdilution method; how it was run: as §1
[4] = system: Nakaseomyces glabratus; assay: Antimicrobial activity against Candida glabrata by broth microdilution method; how it was run: as §1
[5] = system: Pichia kudriavzevii; assay: Antimicrobial activity against Candida krusei by broth microdilution method; how it was run: as §1
[6] = system: Meyerozyma guilliermondii; assay: Antimicrobial activity against Candida guilliermondii by broth microdilution method; how it was run: as §1
[7] = system: Clavispora lusitaniae; assay: Antimicrobial activity against Candida lusitaniae by broth microdilution method; how it was run: as §1
[8] = system: Kluyveromyces marxianus; assay: Antimicrobial activity against Candida kefyr by broth microdilution method; how it was run: as §1
[9] = system: Diutina rugosa; assay: Antimicrobial activity against Candida rugosa by broth microdilution method; how it was run: as §1
[10] = system: Debaryomyces hansenii; assay: Antimicrobial activity against Candida famata by broth microdilution method; how it was run: as §1
[11] = system: Wickerhamomyces anomalus; assay: Antimicrobial activity against Candida pelliculosa by broth microdilution method; conditions: Hansenula anomala; how it was run: as §1
[12] = system: Torulaspora delbrueckii; assay: Antimicrobial activity against Candida coliculosa by broth microdilution method; how it was run: as §1
[13] = system: Pichia norvegensis; assay: Antimicrobial activity against Candida norvegensis by broth microdilution method; how it was run: as §1
[14] = system: [Candida] intermedia; assay: Antimicrobial activity against Candida intermedia by broth microdilution method; conditions: Sungouiella intermedia; how it was run: as §1
[15] = system: [Candida] inconspicua; assay: Antimicrobial activity against Candida inconspicua by broth microdilution method; conditions: Pichia inconspicua; how it was run: as §1
[16] = system: Candida metapsilosis; assay: Antimicrobial activity against Candida metapsilosis by broth microdilution method; conditions: Lodderomyces metapsilosis; how it was run: as §1
[17] = system: Candida orthopsilosis; assay: Antimicrobial activity against Candida orthopsilosis by broth microdilution method; conditions: Lodderomyces orthopsilosis; how it was run: as §1
[18] = system: Kazachstania pintolopesii; assay: Antimicrobial activity against Candida pintolopesii by broth microdilution method; conditions: Arxiozyma pintolopesii; how it was run: as §1
[19] = system: [Candida] zeylanoides; assay: Antimicrobial activity against Candida zeylanoides by broth microdilution method; conditions: Dujonia zeylanoides; how it was run: as §1
[20] = system: Magnusiomyces capitatus; assay: Antimicrobial activity against Dipodascus capitatus by broth microdilution method
[21] = system: Saccharomyces cerevisiae; assay: Antimicrobial activity against Saccharomyces cerevisiae by broth microdilution method
[22] = system: Yarrowia lipolytica; assay: Antimicrobial activity against Yarrowia lipolytica by broth microdilution method
[23] = system: Geotrichum candidum; assay: Antimicrobial activity against Galactomyces geotrichum by broth microdilution method
[24] = system: Cryptococcus deneoformans; assay: Antimicrobial activity against Cryptococcus neoformans var. neoformans by broth microdilution method
How it was run: (§2)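 Clinical isolates of nonfermentative yeasts, tested by broth microdilution following EUCAST recommendations. The only change from that method was a minor modification to improve growth.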

[25] = system: Trichosporon asahii; assay: Antimicrobial activity against Trichosporon asahii by broth microdilution method
How it was run: (§3)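 Nonfermentative yeast clinical isolates (Rhodotorula, Trichosporon) tested by broth microdilution. The EUCAST yeast recommendations were followed strictly, with one minor modification to improve growth. MIC was read as the endpoint.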

[26] = system: Rhodotorula mucilaginosa; assay: Antimicrobial activity against Rhodotorula mucilaginosa by broth microdilution method; how it was run: as §3
[27] = system: Trichosporon inkin; assay: Antimicrobial activity against Trichosporon inkin by broth microdilution method; how it was run: as §3
[28] = system: Trichosporon ovoides; assay: Antimicrobial activity against Trichosporon ovoides by broth microdilution method; how it was run: as §3
[29] = system: Trichosporon dermatis; assay: Antimicrobial activity against Trichosporon dermatis by broth microdilution method; conditions: Cutaneotrichosporon dermatis; how it was run: as §3
[30] = system: Trichosporon jirovecii; assay: Antimicrobial activity against Trichosporon jirovecii by broth microdilution method; conditions: Cutaneotrichosporon jirovecii; how it was run: as §3
[31] = system: Naganishia albida; assay: Antimicrobial activity against Cryptococcus albidus by broth microdilution method; how it was run: as §2
[32] = system: Ustilago; assay: Antimicrobial activity against Ustilago spp by broth microdilution method
[33] = system: Rhodotorula glutinis; assay: Antimicrobial activity against Rhodotorula glutinis by broth microdilution method; how it was run: as §3
[34] = system: Papiliotrema laurentii; assay: Antimicrobial activity against Cryptococcus laurentii by broth microdilution method; how it was run: as §2
[35] = system: Trichosporon domesticum; assay: Antimicrobial activity against Trichosporon mycotoxinivorans by broth microdilution method; conditions: Apiotrichum domesticum
How it was run: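 Spanish human clinical isolates were tested as nonfermentative yeasts by broth microdilution. The method strictly followed the EUCAST recommendations, with a minor modification to improve growth, and the read-out was the MIC.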

[36] = system: Trichosporon; assay: Antimicrobial activity against Trichosporon spp. by broth microdilution method; how it was run: as §3

Nc1nc(=O)[nH]cc1F [FLUCYTOSINE]
16 µg/mL: MIC90 [7] | MIC90 [9] | MIC90 [10] | MIC90 [11] | MIC90 [12] | MIC90 [13] | MIC90 [14] | MIC90 [15] | MIC90 [16] | MIC90 [17] | MIC90 [18] | MIC90 [19] | MIC50 [24] | MIC50 [28] | MIC50 [29] | MIC50 [30] | MIC50 [31] | MIC50 [32] | MIC50 [33] | MIC50 [34] | MIC50 [35] | MIC50 [36]
0.25 µg/mL: MIC90 [2] | MIC90 [3] | MIC90 [4] | MIC90 [6] | MIC50 [9] | MIC50 [10] | MIC50 [11] | MIC50 [12] | MIC50 [13] | MIC50 [14] | MIC50 [15] | MIC50 [16] | MIC50 [17] | MIC50 [18] | MIC50 [19] | MIC90 [23] | MIC50 [26]
0.12 µg/mL: MIC50 [1] | MIC50 [2] | MIC50 [3] | MIC50 [4] | MIC50 [6] | MIC50 [7] | MIC50 [20] | MIC50 [21] | MIC50 [23]
8 µg/mL: MIC90 [5]
32 µg/mL: MIC90 [24] | MIC50 [25]
> 64 µg/mL: MIC50 [22] | MIC90 [22] | MIC90 [25] | MIC90 [27] | MIC90 [28] | MIC90 [29] | MIC90 [30] | MIC90 [31] | MIC90 [32] | MIC90 [33] | MIC90 [34] | MIC90 [35] | MIC90 [36]
0.5 µg/mL: MIC90 [1] | MIC50 [8] | MIC90 [21]
1 µg/mL: MIC90 [20] | MIC90 [26]
64 µg/mL: MIC50 [27]
4 µg/mL: MIC50 [5] | MIC90 [8]

OC(Cn1cncn1)(Cn1cncn1)c1ccc(F)cc1F [FLUCONAZOLE]
32 µg/mL: MIC90 [4] | MIC50 [5] | MIC90 [20]
0.12 µg/mL: MIC50 [1]
> 64 µg/mL: MIC90 [5] | MIC90 [6] | MIC90 [9] | MIC90 [10] | MIC90 [11] | MIC90 [12] | MIC90 [13] | MIC90 [14] | MIC90 [15] | MIC90 [16] | MIC90 [17] | MIC90 [18] | MIC90 [19] | MIC90 [21] | MIC90 [22] | MIC90 [23] | MIC90 [24] | MIC90 [25] | MIC50 [26] | MIC90 [26] | MIC90 [28] | MIC90 [29] | MIC90 [30] | MIC90 [31] | MIC90 [32] | MIC90 [33] | MIC90 [34] | MIC90 [35] | MIC90 [36]
8 µg/mL: MIC50 [9] | MIC50 [10] | MIC50 [11] | MIC50 [12] | MIC50 [13] | MIC50 [14] | MIC50 [15] | MIC50 [16] | MIC50 [17] | MIC50 [18] | MIC50 [19] | MIC50 [22]
64 µg/mL: MIC50 [23]
0.25 µg/mL: MIC90 [1] | MIC50 [3] | MIC50 [7] | MIC50 [8]
2 µg/mL: MIC90 [3]
4 µg/mL: MIC50 [4] | MIC50 [6] | MIC50 [21] | MIC50 [27] | MIC90 [27]
0.5 µg/mL: MIC50 [2] | MIC90 [8]
16 µg/mL: MIC50 [20] | MIC50 [24] | MIC50 [25] | MIC50 [28] | MIC50 [29] | MIC50 [30] | MIC50 [31] | MIC50 [32] | MIC50 [33] | MIC50 [34] | MIC50 [35] | MIC50 [36]
1 µg/mL: MIC90 [2] | MIC90 [7]

Reference: ChEMBL document CHEMBL1649165, “Activity profile in vitro of micafungin against Spanish clinical isolates of common and emerging species of yeasts and molds” (2009)
